Columns and labels:
[1] = tested on: MDA‐MB‐436; assay: MTT antiviability assay; assay type: cell-based; conditions: Homo sapiens, MDA-MB-436, 72 h
[2] = tested on: DU145; conditions: DU145, Prostate carcinoma; ref Zhang et al (2016) 35; cited from earlier work
[3] = tested on: ERK; assay: Western blot, ERK phosphorylation; assay type: cell-based, human; conditions: Aspc‐1 and Bxpc‐3 cells, 12 hours
Summary of the method: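 Aspc-1 and Bxpc-3 cells were grown overnight in complete medium and treated with test compound for 12 h. Cells were lysed in RIPA buffer and protein was quantified. Lysates were run on SDS-PAGE and transferred to PVDF, then blocked 2 h in TBS-T with 5% non-fat milk. Blots were probed for pAKT Ser473, pERK Thr202/Tyr204, pSTAT3 Tyr705, the matching total proteins and β-actin. Detection was by enhanced chemiluminescence.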

[4] = tested on: HPAC; assay: MTT antiviability assay; assay type: cell-based; conditions: Homo sapiens, 72 h
[5] = tested on: Bxpc‐3 cells; assay: Annexin V/PI apoptosis assay; assay type: cell-based, human; conditions: 24 hours
Summary of the method: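 Cells were treated with a range of concentrations for 24 hours, washed with PBS, then stained with annexin V‑FITC and propidium iodide for 15 minutes in the dark. […] Early (annexin V) and late (PI) apoptotic cells are reported as percentages, mean of n = 3 with SD.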

[6] = tested on: KG‐1a; assay: MTT antiviability assay; assay type: cell-based; conditions: Homo sapiens, 72 h
[7] = tested on: COLO‐205; assay: MTT antiviability assay; assay type: cell-based; conditions: Homo sapiens, COLO 205, 72 h
[8] = tested on: MDA‐MB‐415; conditions: MDA‐MB‐415, Breast cancer; ref Zhang et al (2016) 35; cited from earlier work
[9] = tested on: Src; assay: Immunohistochemistry of xenograft tumor tissues; assay type: in vivo, NOD‐SCID mice; conditions: Aspc‐1 and Bxpc‐3 models; LY‐1816 and dasatinib 40 mg/kg/d p.o., gemcitabine 80 mg/kg/wk; IHC
[10] = tested on: FOSL1; assay: Immunohistochemistry of xenograft tumor tissues; assay type: in vivo, NOD‐SCID mice; conditions: Aspc‐1 and Bxpc‐3 models; LY‐1816 and dasatinib 40 mg/kg/d p.o., gemcitabine 80 mg/kg/wk; IHC
Summary of the method: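 Six-week-old female NOD-SCID mice received 5 × 10⁶ to 1 × 10⁷ cells s.c. in the right flank. Treatment began at about 200 mm³. Test compound (40 mg/kg/d) was given once daily by oral gavage in 25% PEG400 plus 5% DMSO in water. Tumors were resected at the end of dosing. Frozen sections were immunostained and imaged by light microscopy.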

[11] = tested on: cleaved caspase‐3; assay: Immunohistochemistry of xenograft tumor tissues; assay type: in vivo, NOD‐SCID mice; conditions: xenograft models; LY‐1816 40 mg/kg/d p.o., gemcitabine 80 mg/kg/wk; IHC
Summary of the method: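 Aspc‑1 or Bxpc‑3 s.c. tumors in NOD‑SCID mice were dosed p.o. daily from about 200 mm³, with vehicle controls. At study end, tumors were resected. Frozen sections were immunostained and imaged by light microscopy, and cleaved caspase‑3‑positive cells were counted.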

[12] = tested on: L929; conditions: L929, Mouse fibroblast (normal cell line); ref Zhang et al (2016) 35; cited from earlier work
[13] = tested on: HepG2; conditions: HepG2, Hepatocarcinoma; ref Zhang et al (2016) 35; cited from earlier work
[14] = tested on: ZR‐75‐1; conditions: ZR‐75‐1, Breast cancer; ref Zhang et al (2016) 35; cited from earlier work
[15] = target: Src (Homo sapiens, UniProt P12931); assay type: cell-based; conditions: 12 hours, western blot
Src (Homo sapiens, UniProt P12931), sequence (P12931 whole entry): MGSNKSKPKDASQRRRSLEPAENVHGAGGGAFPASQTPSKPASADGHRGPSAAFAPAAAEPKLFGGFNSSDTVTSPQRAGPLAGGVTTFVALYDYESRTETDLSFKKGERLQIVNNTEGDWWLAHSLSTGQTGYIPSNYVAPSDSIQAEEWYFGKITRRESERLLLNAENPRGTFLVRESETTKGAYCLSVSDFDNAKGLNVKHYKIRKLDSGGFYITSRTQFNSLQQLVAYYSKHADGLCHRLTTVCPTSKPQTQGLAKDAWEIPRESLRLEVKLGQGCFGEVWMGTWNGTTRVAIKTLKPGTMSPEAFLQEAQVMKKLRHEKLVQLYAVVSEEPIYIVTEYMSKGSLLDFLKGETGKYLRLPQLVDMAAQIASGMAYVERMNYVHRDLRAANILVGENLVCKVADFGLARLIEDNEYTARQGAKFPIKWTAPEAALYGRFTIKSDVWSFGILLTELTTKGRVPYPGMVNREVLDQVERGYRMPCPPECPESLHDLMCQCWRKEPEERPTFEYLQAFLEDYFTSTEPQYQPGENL

[16] = tested on: SMMC7721; conditions: SMMC7721, Hepatocarcinoma; ref Zhang et al (2016) 35; cited from earlier work
[17] = tested on: PC‐9; conditions: PC‐9, Lung cancer; mean ± SD; ref Zhang et al (2016) 35; cited from earlier work
[18] = target: Yes (Homo sapiens, UniProt P07947); assay: Radiometric kinase IC50 assay; assay type: biochemical
Yes, sequence (P07947 whole entry): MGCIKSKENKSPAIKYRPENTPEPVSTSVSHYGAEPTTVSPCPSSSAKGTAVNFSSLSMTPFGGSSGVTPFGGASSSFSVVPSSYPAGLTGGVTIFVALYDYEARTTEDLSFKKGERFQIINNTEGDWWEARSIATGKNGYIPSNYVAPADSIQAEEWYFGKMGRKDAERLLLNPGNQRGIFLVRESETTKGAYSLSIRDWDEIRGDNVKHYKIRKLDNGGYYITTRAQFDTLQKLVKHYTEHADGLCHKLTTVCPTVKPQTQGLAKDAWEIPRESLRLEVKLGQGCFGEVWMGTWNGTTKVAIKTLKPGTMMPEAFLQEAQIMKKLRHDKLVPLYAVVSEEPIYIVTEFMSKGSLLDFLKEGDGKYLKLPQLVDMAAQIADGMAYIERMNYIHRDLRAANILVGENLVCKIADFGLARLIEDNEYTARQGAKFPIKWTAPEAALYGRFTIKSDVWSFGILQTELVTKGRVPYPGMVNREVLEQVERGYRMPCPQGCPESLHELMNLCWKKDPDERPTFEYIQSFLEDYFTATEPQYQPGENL

[19] = tested on: LO2; conditions: LO2, Human hepatic cells (normal cell line); ref Zhang et al (2016) 35; cited from earlier work
[20] = tested on: MV4‐11; conditions: MV4‐11, Leukemia; mean ± SD; ref Zhang et al (2016) 35; cited from earlier work
[21] = tested on: PANC‐1; assay: MTT antiviability assay; assay type: cell-based; conditions: Homo sapiens, PANC-1, 72 h
[22] = tested on: Aspc‐1 cells; assay: Colony formation assay; assay type: cell-based, human; conditions: 14 days
Summary of the method: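 Cells were seeded at 5000-8000 per well and treated with test compound the next day, from DMSO stocks diluted in medium. Medium with vehicle or compound was replaced every 4 days. Cells were then methanol-fixed and crystal violet-stained. Colonies of more than 50 cells were counted under an inverted microscope and expressed as a percentage of colony numbers. Mean of n = 3, with SD.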

[23] = target: Fyn (Homo sapiens, UniProt P06241); assay: Radiometric kinase IC50 assay; assay type: biochemical
Fyn, sequence (P06241 whole entry): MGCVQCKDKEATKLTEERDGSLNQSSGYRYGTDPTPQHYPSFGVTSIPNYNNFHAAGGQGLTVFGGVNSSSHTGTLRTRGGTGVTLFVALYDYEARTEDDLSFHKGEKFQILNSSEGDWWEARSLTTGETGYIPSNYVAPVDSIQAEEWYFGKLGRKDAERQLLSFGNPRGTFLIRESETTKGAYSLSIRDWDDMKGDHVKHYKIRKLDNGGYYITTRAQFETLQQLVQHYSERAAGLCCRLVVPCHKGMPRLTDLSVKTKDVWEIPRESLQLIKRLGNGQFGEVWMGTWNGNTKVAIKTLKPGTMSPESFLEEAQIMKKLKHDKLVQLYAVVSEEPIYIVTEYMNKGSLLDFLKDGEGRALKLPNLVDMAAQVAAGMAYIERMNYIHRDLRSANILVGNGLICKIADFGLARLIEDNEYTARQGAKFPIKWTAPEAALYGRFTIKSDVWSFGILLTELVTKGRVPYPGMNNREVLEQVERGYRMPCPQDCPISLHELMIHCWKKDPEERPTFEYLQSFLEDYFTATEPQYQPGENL

[24] = tested on: Bxpc‐3 cells; assay: EdU incorporation; assay type: cell-based, human; conditions: 24 hours
Summary of the method: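 Cells were seeded overnight at 5000-8000 per well in 96-well plates, then exposed to test compound for 24 h. Cells were then incubated with EdU followed by Hoechst, using a commercial kit per manufacturer's instructions. EdU marks proliferating cells and Hoechst marks nuclei. The read-out was the percentage of EdU-positive cells, as mean of n = 3 with SD.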

[25] = tested on: SW1990; assay: MTT antiviability assay; assay type: cell-based; conditions: Homo sapiens, SW1990, 72 h
[26] = tested on: HPAF‐II; assay: MTT antiviability assay; assay type: cell-based; conditions: Homo sapiens, 72 h
[27] = tested on: HCC1937; conditions: HCC1937, Triple negative breast cancer; mean ± SD; ref Zhang et al (2016) 35; cited from earlier work

For `Cc1ccc(NC(=O)c2ccc(C)c(C(F)(F)F)c2)cc1C#Cc1nn(C2CCC(O)CC2)c2ncnc(N)c12` (stereo not shown) [LY‐1816, N‐(3‐((4‐amino‐1‐(4‐hydroxycyclohexyl)‐1H‐pyrazolo[3,4‐d]pyrimidin‐3‐yl)ethynyl)‐4‐methylphenyl)‐4‐methyl‐3‐(trifluoromethyl)benzamide], the IC50 [1] is listed as over 10000 nM, the IC50 [2] is listed as over 10000 nM and the “phosphorylation of ERK” value [3] is listed as “very weak or no impact on the phosphorylation of ERK and AKT”. The IC50 [4] was 45 ± 4 nM, the “apoptosis (annexin V and PI‐positive populations)” value [5] was “significantly increased the annexin V and PI‐positive populations” and the IC50 [6] was over 10000 nM. For the same compound, the IC50 [7] was 17 ± 1 nM, the IC50 [8] was about 10000 nM and the “phosphorylation of Src in tumor tissues” value [9] was “evidently reduced the phosphorylation of Src and STAT3”. For the same compound, the “expression of FOSL1 in tumor tissues” value [10] was “evidently reduced”, the “cleaved caspase‐3 stain in tumor tissues” value [11] was “considerable ability to induce apoptosis” and the IC50 [12] was over 10000 nM. The IC50 [13] was over 10000 nM, the IC50 [14] was about 10000 nM and the “phosphorylation of Src” value ([15]; 10 PDAC cell lines) was “potently inhibited the phosphorylation of Src”. For the same compound, the Src phosphorylation ([15]; HT29 and HCT116 cells) was “relatively weak potency”, the IC50 [16] was over 10000 nM and the IC50 [17] was 152 ± 41 nM. The IC50 [18] was 1 nM, the IC50 [19] was over 10000 nM and the IC50 [20] was 138 ± 15 nM. For the same compound, the IC50 [21] was 123 ± 15 nM, the colony growth [22] was “significantly inhibited the colony growth” and the IC50 [23] was 6 nM. For the same compound, the “DNA replication (EdU)” value [24] was “dose‐dependently suppress the DNA replication”, the IC50 [25] was 42 ± 53 nM and the IC50 [26] was 215 ± 31 nM. For the same compound, the IC50 [27] was 455 ± 87 nM.

Reference: paper PMC6447837 (Cancer Science, 2019)
